# Screens deposited in PubChem BioAssay by several laboratories.
# Shown are actives, neighbours in structure and some others; about 4.7% of the full set was active somewhere.
# Jurkat NFkB inh – inhibitors of the PMA/ionomycin-induced NF-kB reporter in Jurkat cells; PMA/ionomycin-induced NF-kB luciferase reporter, luminescence; inhibition, % at 4 µM; hit rate 0.53% among 330,000; in the data active = inhibition above about 50%
# Mdm2 MdmX PPI – inhibitors of human Mdm2/MdmX interaction | SaOS-2 split-luciferase Mdm2/MdmX complementation, luminescence | inhibition, % at 8 µM | hit rate 3% among 330,000 | AID 485346;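 active = inhibition of at least 50% at 8 µM in the primary screen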
# Target sequence (O15151 whole entry, looked up): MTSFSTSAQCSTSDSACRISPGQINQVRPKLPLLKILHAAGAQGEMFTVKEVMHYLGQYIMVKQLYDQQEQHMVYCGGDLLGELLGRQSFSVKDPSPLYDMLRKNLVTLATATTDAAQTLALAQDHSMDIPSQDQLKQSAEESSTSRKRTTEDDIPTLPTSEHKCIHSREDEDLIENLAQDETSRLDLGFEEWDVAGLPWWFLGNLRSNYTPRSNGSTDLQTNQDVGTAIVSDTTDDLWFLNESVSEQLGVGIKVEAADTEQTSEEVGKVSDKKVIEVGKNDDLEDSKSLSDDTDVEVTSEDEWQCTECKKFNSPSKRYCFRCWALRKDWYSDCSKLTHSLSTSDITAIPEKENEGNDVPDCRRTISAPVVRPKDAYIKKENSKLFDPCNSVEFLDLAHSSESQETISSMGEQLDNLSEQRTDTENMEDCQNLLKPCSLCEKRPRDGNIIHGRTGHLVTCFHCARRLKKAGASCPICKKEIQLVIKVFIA
# Target sequence (Q00987 whole entry, looked up): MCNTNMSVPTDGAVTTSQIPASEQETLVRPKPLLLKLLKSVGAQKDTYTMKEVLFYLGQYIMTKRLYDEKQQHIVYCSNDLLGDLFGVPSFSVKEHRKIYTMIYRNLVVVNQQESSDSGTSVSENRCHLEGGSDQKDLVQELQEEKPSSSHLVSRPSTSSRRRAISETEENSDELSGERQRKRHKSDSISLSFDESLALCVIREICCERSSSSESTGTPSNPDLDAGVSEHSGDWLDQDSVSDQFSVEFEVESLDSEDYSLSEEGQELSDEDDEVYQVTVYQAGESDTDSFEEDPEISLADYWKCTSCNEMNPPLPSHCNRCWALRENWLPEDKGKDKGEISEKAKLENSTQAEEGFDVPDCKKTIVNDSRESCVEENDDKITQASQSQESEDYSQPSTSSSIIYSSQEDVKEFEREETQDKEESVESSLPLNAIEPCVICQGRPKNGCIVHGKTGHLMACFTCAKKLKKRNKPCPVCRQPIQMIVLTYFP
# VIM-2 inhibitor – blocks Pseudomonas aeruginosa VIM-2 metallo-beta-lactamase | hit rate 0.89% among 290,000 | purified VIM-2, nitrocefin hydrolysis, epi-absorbance fluorescence | AID 1527 | inhibition, % at 5.6 µM;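 active = inhibition above the mean of all tested compounds plus 3 SD, cutoff set per screening run, cut at about 7.5% in these data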;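 also: red hydrolysis product quenches plate fluorescence so inhibitors raise well fluorescence; 0% = enzyme with DMSO and 100% = DMSO without enzyme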
# IMP-1 inhibitor – blocks Pseudomonas aeruginosa IMP-1 metallo-beta-lactamase; purified IMP-1, nitrocefin hydrolysis, epi-absorbance fluorescence; inhibition, % at 5.6 µM; hit rate 0.45% among 290,000; AID 1556;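 active = inhibition above the mean plus 3 SD of all compounds in the same screening run, cut at about 4.5% in these data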;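 also: 0% = IMP-1 with DMSO and 100% = DMSO wells lacking enzyme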
#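 System: purified IMP-1; amount: IMP-1 0.2 nM before substrate addition; compound: single dose, 5.6 µM; times: 25 °C, 15 min preincubation, 25 min reaction; signal: Epi-absorbance via hydrolysed-nitrocefin quenching of white-plate fluorescence, 480/530 nm, EDTA stop; benchmarks: DMSO with and without IMP-1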
# aSyn UTR inh – MLPCN primary screen, SNCA 5' untranslated region; alpha-synuclein 5'UTR reporter, inhibitor activity; inhibition, % (tested at 7.5 µM); hit rate 0.82% among 300,000; in the data active = inhibition above about 60%;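 also: H4 neuroglioblastoma cells stably carrying SNCA 5'UTR luciferase fusion; 0% = DMSO wells and 100% = positive control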
# 697 NFkB inh – inhibitors of the PMA/ionomycin-induced NF-kB reporter in 697 B cells; 697 B-cell NF-kB luciferase reporter, 16 h; inhibition, % at 4 µM; hit rate 0.33% among 330,000; AID 435022; in the data active = inhibition above about 35%
# Mdm2 MdmX conf – human Mdm2/MdmX binding inhibition, confirmed | inhibition, % at 8 µM | AID 489028 | luminescent assay | shares compounds with Mdm2 MdmX PPI | hit rate 55% among 10,000; in the data active = inhibition above about 40%
# Full FLuc ctr – inhibits full-length luciferase, flagging false Mdm2/MdmX hits. SaOS-2 full-length luciferase counterscreen, luminescence. shares compounds with Mdm2 MdmX PPI. hit rate 77% among 6,200. inhibition, % at 8 µM;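 active = mean inhibition at 8 µM reaching about 37%, which flags the compound as non-specific, limit read from the data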;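 also: p53-null SaOS-2 cells with luciferase driven by a doxycycline-inducible promoter; compound on cells about two nights before reading with doxycycline added after day one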
# * hit, by the source's call; ? = inconclusive; . = no result shown.
SMILES,Jurkat NFkB inh,Mdm2 MdmX PPI,VIM-2 inhibitor,IMP-1 inhibitor,aSyn UTR inh,697 NFkB inh,Mdm2 MdmX conf,others
COc1ccc(-c2cc(C(F)(F)F)nc(S(C)(=O)=O)n2)cc1,-5,101*,0,-4,-103,-17,80*,Full FLuc ctr=53*
CC[C@@]1(C(=O)OC)N[C@H](CN(C)C(=O)c2ccc(C(C)(C)C)cc2)[C@@H]2C(=O)N(Cc3ccccc3)C(=O)[C@@H]21,7,43,.,.,.,16,.,
CCOCc1c(C(=O)OCC(=O)/C(C#N)=C(\C)N)oc2ccccc12,3,0,-4,-2,.,16,.,
CC(SCC(=O)NC12CC3CC(CC(C3)C1)C2)C(=O)O (configuration not stated),1,13,-1,0,10,10,.,
Cc1nc(N)c(C#N)c(-c2cccnc2)c1-c1ccccc1,19,56*,-2,-2,11,-4,42*,Full FLuc ctr=56*
CC1CCC(C(C)C)C(OC(=O)C[n+]2cc(-c3ccc(Cl)cc3)n3c2CCCCC3)C1 (configuration not stated),24,85*,1,-2,-12,-22,74*,Full FLuc ctr=36*
COc1ccc(C(=O)/C=C/c2ccc(O)cc2)c(O)c1C/C=C(\C)CCC=C(C)C,11,68*,.,.,.,-7,-4,
O=C(Cc1nc2ccccc2[nH]1)c1cccc([N+](=O)[O-])c1,2,87*,-1,-1,-23,-17,77*,Full FLuc ctr=39*
CCOc1cc(C2C(C#N)=C(N)Oc3n[nH]c(C)c32)ccc1OCCN1CCOCC1 (configuration not stated),2,-19,1,-1,16,29,.,
CCOc1ccccc1OCCC(=O)N1CCN(S(=O)(=O)c2ccccc2[N+](=O)[O-])CC1,6,62*,.,.,.,-14,19,
CC(C)CCCN1C(Nc2ccccc2)=NC[C@@H]1C,10,14,0,2,19,10,.,
COc1ccc(OCCSc2ncn[nH]2)cc1,-5,6,-1,-2,-24,-28,.,
CCN1C(N(C)CCc2c[nH]c3ccccc23)=N[C@@H](c2cccc(C(F)(F)F)c2)C(C(=O)OC)=C1C,11,88*,.,.,.,9,41*,Full FLuc ctr=44*
Cc1cccc(N(CC(=O)NCCSCc2ccco2)S(=O)(=O)c2ccccc2)c1,1,-3,1,-2,12,-23,.,
S=C(Nc1ccc(Oc2ccccc2)cc1)NC1CCCCCC1,.,.,-6,2,-8,.,.,
COc1ccccc1CNC(=O)CSc1nnc2c(n1)[nH]c1ccc(F)cc12,3,33,-1,-2,21,5,.,
COc1ccc(-c2cc(-c3ccccc3)c(C#N)c(S(C)(=O)=O)n2)cc1,8,90*,-3,-4,1,30,-24,
COc1ccc(Cl)cc1Nc1nc(-c2sc(NC(=O)c3ccccc3)nc2C)cs1,-2,15,-4,0,-34,-18,.,
Cn1nccc1-c1cc(Cl)cc(Cl)c1O,1,5,-3,-3,-11,5,.,
COC(=O)c1cc(OC)c(OC)cc1NC(=O)c1cc(-c2ccccc2)nc2ccccc12,5,30,-2,1,-13,23,.,
C[C@@H]1CN([C@H](C)CO)C(=O)Cc2cc(NS(=O)(=O)c3ccc(F)cc3)ccc2O[C@H]1CN(C)Cc1ccc(C(=O)O)cc1,8,10,.,.,.,18,.,
Cc1cccc(N/C=C/C(=O)c2ccc(Cl)cc2)c1,-136,-228,3,0,-157,-154,.,
Nc1nc2nn(-c3ccccc3)nc2c(=O)[nH]1,-22,-9,-3,-4,-29,-45,.,
O=C(CN1C(=O)CS/C1=C\c1nc(-c2ccc(Cl)cc2)cs1)Nc1cccnc1Cl,-7,79*,2,-2,15,17,19,
CCOc1ccc(/C=N/NC(=O)Cc2ccccc2)cc1CN1CC2CC(C1)c1cccc(=O)n1C2 (configuration not stated),3,5,.,.,.,8,.,
SMILES,Jurkat NFkB inh,Mdm2 MdmX PPI,VIM-2 inhibitor,IMP-1 inhibitor,aSyn UTR inh,697 NFkB inh,Mdm2 MdmX conf,others
O=C(CN1C(=O)/C(=C/c2c(F)cccc2Cl)Oc2ccccc21)NCc1ccco1,-4,64*,1,-1,21,-55,49*,Full FLuc ctr=102*
COc1ccc(C(=O)NC(=S)NNC(=O)c2ccc3ccccc3n2)cc1,-7,56*,-5,-4,73*,9,33,Full FLuc ctr=52*
Cc1cccc(C(=O)NNC(=O)c2cc3cc4ccccc4nc3s2)c1,6,51*,-2,-2,.,19,7,
CC(NC(=O)/C(C#N)=C/c1ccc([N+](=O)[O-])o1)c1ccccc1 (configuration not stated),13,100*,-2,-1,-54,-3,33,
Cn1c(=O)cc(OCC(=O)NCCCN2CCN(c3ccccc3F)CC2)c2ccccc21,-1,26,2,-4,-11,15,.,
CCCCNc1c(-c2ccc(SC(C)CC)cc2)nc2cnccn12 (configuration not stated),6,52*,.,.,.,-59,11,
CC(C)c1ccccc1NC(=O)COC(=O)c1c2c(nc3ccccc13)CCN(Cc1ccccc1)C2,0,53*,-4,-2,13,11,33,
CN(C)c1ccc(N2C(=NC(=O)CC3CCCCC3)SC3CS(=O)(=O)CC32)cc1 (configuration not stated),-5,24,-3,-2,12,-7,.,
Cc1nn(CC(=O)NCc2cccc3ccccc23)c(=O)c2ccccc12,-7,85*,1,0,-16,-11,48*,Full FLuc ctr=64*
CC(C)C(NC(=O)c1ccccc1F)C(=O)NCCCn1ccnc1 (configuration not stated),-10,10,.,.,.,-4,.,
O=C(O)CCN1C(=O)c2ccc(NC(=O)C(c3ccccc3)c3ccccc3)cc2C1=O,5,-5,-1,-2,-2,26,.,
CC(=O)Nc1ncnc2c1c(-c1ccc(Cl)cc1)nn2C(C)(C)C,-11,73*,-3,-4,?,-39,37,Full FLuc ctr=55*
CCCS(=O)(=O)c1ncc(Cl)c(C(=O)Nc2ccc(S(=O)(=O)Nc3ncccn3)cc2)n1,9,7,-2,-4,16,22,.,
O=C1CSC(=S)N1Cc1cccnc1,-8,94*,1,0,-46,-17,80*,Full FLuc ctr=50*
Cc1n[nH]c(C)c1CCNCc1ccc(OCC(O)CN2CCCCC2)cc1 (configuration not stated),-8,10,-3,-3,15,0,.,
